Measurements from ChEMBL document CHEMBL1132963, “Structure-based design of potent, amidine-derived inhibitors of factor Xa: evaluation of selectivity, anticoagulant activity, and antithrombotic activity” (2000).

Key:
[1] = target: Coagulation factor X (Homo sapiens) (UniProt P00742); test: Apparent association constant against human Coagulation factor X.
Method in brief: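 Human fXa at 3.2 nM final in Tris/NaCl buffer pH 7.4 with HSA; inhibitor added from MeOH in triplicate at four to eight concentrations, then chromogenic substrate (0.3 mM stock) to start hydrolysis, read at 405 nm. Free and bound enzyme taken from on-plate standard curves; apparent Kass = [Eb]/[Ef][Io − Ib] from concentrations giving 20–80% inhibition. At least 3 separate experiments averaged.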

[2] = target: Prothrombin (Homo sapiens) (UniProt P00734); test: Tested for inhibition of thrombin.
Method in brief: (§1)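 Apparent association constant from inhibition of chromogenic substrate hydrolysis read at 405 nm, using a single substrate concentration suited to each protease. Inhibitor dilutions done in triplicate at four to eight concentrations; Kass computed from free and bound enzyme at 20–80% inhibition. Mean of at least 3 separate experiments.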

[3] = target: Tissue-type plasminogen activator (Homo sapiens) (UniProt P00750); test: Tested for inhibition of Tissue type plasminogen activator; method in brief: as §1
Chain of Tissue-type plasminogen activator (Homo sapiens) (P00750 36-562 limits assumed): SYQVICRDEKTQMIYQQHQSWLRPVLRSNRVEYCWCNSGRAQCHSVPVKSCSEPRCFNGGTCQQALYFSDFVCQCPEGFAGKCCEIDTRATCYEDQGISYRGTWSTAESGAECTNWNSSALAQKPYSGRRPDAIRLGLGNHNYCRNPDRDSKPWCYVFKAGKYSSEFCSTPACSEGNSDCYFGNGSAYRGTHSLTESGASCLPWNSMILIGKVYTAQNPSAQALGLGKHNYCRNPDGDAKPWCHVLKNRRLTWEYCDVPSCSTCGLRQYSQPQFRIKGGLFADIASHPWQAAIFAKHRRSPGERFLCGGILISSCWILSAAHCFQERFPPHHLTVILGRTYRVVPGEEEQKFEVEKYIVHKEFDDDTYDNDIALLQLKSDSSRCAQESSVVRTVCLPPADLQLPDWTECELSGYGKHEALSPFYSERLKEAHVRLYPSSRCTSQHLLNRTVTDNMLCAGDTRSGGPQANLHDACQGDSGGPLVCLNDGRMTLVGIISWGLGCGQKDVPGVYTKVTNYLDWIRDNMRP

Homo sapiens = species: Homo sapiens; test: Compound required to double the time to clot formation in reconstituted human plasma, using the prothromboplastin time (PT); type: functional
Method in brief: (§2)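 Reconstituted human plasma; clotting by activated partial thromboplastin time or prothrombin time. Value is the inhibitor concentration that doubles clotting time.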

[4] = target: Vitamin K-dependent protein C (Homo sapiens) (UniProt P04070); test: Tested for inhibition of activated protein C; method in brief: as §1
Chain of Vitamin K-dependent protein C (Homo sapiens) (P04070 43-197 limits assumed): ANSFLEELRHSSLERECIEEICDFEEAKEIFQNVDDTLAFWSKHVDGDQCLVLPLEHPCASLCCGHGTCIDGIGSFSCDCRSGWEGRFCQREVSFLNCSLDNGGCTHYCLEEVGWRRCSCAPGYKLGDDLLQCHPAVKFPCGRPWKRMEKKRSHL
Chain of Vitamin K-dependent protein C (Homo sapiens) (P04070 212-461 limits assumed): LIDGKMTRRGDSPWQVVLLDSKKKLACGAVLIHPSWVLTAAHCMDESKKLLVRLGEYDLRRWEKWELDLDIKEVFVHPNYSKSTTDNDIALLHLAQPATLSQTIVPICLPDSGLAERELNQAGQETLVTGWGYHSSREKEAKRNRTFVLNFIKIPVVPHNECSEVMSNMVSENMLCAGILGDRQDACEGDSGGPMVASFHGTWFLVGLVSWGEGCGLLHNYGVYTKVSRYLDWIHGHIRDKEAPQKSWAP

[5] = Selectivity as the ratio of Kass value towards fXa to that of UK.
Method in brief: (§3)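 Ratio of fXa Kass to Kass for the second protease. Each Kass is an apparent association constant from chromogenic substrate hydrolysis kinetics at 405 nm, run at one substrate concentration per protease, in triplicate at four to eight inhibitor concentrations. Each value is the mean of at least 3 separate experiments.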

[6] = target: Urokinase-type plasminogen activator (Homo sapiens) (UniProt P00749); test: Tested for inhibition of Urokinase-type plasminogen activator; method in brief: as §1
[7] = target: Coagulation factor X (Homo sapiens) (UniProt P00742); test: Selectivity as the ratio of Kass value towards fXa to that of aPC.; method in brief: as §3
[8] = target: Plasminogen (Homo sapiens) (UniProt P00747); test: Tested for inhibition of plasmin
Chain of Plasminogen (Homo sapiens) (P00747 whole entry, looked up): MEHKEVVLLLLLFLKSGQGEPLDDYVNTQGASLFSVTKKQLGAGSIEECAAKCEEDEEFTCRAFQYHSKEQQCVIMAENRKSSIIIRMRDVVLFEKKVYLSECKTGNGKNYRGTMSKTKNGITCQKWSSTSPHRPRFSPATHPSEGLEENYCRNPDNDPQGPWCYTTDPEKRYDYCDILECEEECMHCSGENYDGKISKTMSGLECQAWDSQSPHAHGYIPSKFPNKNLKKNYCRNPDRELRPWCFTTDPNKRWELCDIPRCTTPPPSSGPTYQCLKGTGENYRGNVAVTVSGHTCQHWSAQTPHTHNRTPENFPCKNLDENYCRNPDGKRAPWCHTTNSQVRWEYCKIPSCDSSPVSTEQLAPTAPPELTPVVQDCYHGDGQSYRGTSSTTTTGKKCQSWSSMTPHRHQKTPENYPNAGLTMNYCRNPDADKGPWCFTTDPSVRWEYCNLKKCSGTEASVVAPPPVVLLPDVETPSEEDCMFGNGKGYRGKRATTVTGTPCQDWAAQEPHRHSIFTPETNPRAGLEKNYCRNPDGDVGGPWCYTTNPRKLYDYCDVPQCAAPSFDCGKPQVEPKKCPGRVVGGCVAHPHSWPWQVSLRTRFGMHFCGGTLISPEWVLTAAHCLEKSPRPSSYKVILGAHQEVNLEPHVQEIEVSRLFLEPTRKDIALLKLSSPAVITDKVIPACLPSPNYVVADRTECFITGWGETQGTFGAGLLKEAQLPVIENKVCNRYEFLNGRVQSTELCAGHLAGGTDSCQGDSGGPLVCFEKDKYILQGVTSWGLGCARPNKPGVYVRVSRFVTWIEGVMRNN

Trypsin II (Bos taurus) = target: T1, Trypsin II (Bos taurus) (UniProt Q29463); test: Tested for inhibition of trypsin; method in brief: as §1
T1 sequence (whole entry): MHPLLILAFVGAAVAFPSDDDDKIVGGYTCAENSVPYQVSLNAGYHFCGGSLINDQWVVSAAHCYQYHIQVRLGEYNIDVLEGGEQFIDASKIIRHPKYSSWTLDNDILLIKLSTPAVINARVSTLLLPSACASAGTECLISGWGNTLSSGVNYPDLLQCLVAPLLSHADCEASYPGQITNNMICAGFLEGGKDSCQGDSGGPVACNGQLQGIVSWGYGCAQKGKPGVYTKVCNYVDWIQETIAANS

[9] = Compound required to double the time to clot formation in reconstituted human plasma, using activated partial thromboplastin time (APTT); type: functional; method in brief: as §2
[10] = Selectivity as the ratio of Kass value towards fXa to that of tissue plasminogen activator.; method in brief: as §3
[11] = target: Thrombin and coagulation factor X (Homo sapiens) (UniProt P00734+P00742); test: Selectivity as the ratio of Kass value towards fXa to that of thrombin.; type: protein assay; method in brief: as §3
Chain of Thrombin and coagulation factor X (Homo sapiens) (P00742 whole entry, looked up, other chains not shown): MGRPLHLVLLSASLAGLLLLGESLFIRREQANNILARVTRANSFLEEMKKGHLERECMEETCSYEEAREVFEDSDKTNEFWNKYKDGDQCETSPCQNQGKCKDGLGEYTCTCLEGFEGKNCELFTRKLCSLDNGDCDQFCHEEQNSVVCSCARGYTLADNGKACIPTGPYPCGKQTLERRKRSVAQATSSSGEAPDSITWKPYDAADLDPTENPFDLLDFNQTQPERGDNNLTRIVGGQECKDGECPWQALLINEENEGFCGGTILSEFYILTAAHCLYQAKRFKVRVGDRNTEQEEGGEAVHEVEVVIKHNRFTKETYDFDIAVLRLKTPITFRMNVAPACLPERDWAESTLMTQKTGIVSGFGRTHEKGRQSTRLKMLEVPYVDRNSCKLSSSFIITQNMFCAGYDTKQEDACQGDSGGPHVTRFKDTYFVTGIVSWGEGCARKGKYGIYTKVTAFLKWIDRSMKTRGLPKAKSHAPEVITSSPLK

[12] = Selectivity as the ratio of Kass value towards fXa to that of trypsin.; method in brief: as §3
[13] = tested on: Plasminogen and coagulation factor X (Homo sapiens); test: Selectivity as the ratio of Kass value towards fXa to that of plasmin.

Chain of Coagulation factor X (Homo sapiens) (P00742 41-179 limits assumed): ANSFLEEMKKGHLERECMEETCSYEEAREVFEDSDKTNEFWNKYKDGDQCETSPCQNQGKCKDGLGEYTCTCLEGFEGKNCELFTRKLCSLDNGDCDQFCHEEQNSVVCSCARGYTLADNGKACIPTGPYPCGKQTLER
Chain of Coagulation factor X (Homo sapiens) (P00742 235-488 limits assumed): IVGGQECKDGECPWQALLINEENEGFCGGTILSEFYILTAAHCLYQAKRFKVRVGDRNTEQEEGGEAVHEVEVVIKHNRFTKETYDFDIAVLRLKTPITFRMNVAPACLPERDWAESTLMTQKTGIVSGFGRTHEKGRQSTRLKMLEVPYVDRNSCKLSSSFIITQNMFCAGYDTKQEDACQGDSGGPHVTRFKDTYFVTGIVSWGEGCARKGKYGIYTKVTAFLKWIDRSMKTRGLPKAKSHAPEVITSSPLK

CC(C)(C)c1ccc(C(=O)Nc2ccsc2C(=O)Nc2cccc(C(=N)N)c2)cc1
K ass [1]: 1.2e+07 l M-1

CC(C)(C)c1ccc(C(=O)Nc2cc(C(=O)O)ccc2NC(=O)c2cccc(C(=N)N)c2)cc1
K ass [2]: 650000 l M-1 | K ass [3]: 4000 l M-1 | Activity (Homo sapiens): 0.83 µM | K ass [4]: 13000 l M-1 | Ratio [5]: 470000 | K ass [6]: 1000 l M-1 | Ratio [7]: 36000 | K ass [8]: 73000 l M-1 | K ass (Trypsin II (Bos taurus)): 1.2e+07 l M-1 | Activity [9]: 0.72 µM | Ratio [10]: 120000 | Ratio [11]: 720 | Ratio [12]: 390 | Ratio [13]: 6400

CC(C)(C)c1ccc(C(=O)Nc2ccccc2C(=O)Nc2cccc(C(=N)N)c2)cc1
K ass [1]: 3.5e+06 l M-1

COc1ccc(C(=O)Nc2ccccc2NC(=O)c2cccc(C(=N)N)c2)cc1
K ass [2]: 270000 l M-1 | K ass [3]: 20000 l M-1 | Activity (Homo sapiens): 1.5 µM | K ass [4]: 15000 l M-1 | Ratio [5]: 15000 | K ass [6]: 1000 l M-1 | K ass [1]: 1.4e+07 l M-1 | Ratio [7]: 1000 | K ass [8]: 20000 l M-1 | K ass (Trypsin II (Bos taurus)): 600000 l M-1 | Activity [9]: 2 µM | Ratio [10]: 750 | Ratio [11]: 56 | Ratio [12]: 25 | Ratio [13]: 750

COc1ccc(NC(=O)c2ccccc2NC(=O)c2cccc(C(=N)N)c2)cc1
K ass [1]: 1.7e+06 l M-1

CC(C)(C)c1ccc(C(=O)Nc2ccccc2NC(=O)c2cccc(C(=N)N)c2)cc1
K ass [2]: 3e+06 l M-1 | K ass [3]: 11000 l M-1 | Activity (Homo sapiens): 0.96 µM | K ass [4]: 2000 l M-1 | Ratio [5]: > 250000 | K ass [1]: 2.5e+08 l M-1 | Ratio [7]: 13000 | K ass [8]: 6000 l M-1 | K ass (Trypsin II (Bos taurus)): 340000 l M-1 | Activity [9]: 0.67 µM | Ratio [10]: 23000 | Ratio [11]: 83 | Ratio [12]: 740 | Ratio [13]: 42000

CCOC(=O)COc1ccc(NC(=O)c2cccc(C(=N)N)c2)c(NC(=O)c2ccc(C(C)C)cc2)c1
K ass [1]: 1.6e+08 l M-1

CC(C)c1ccc(C(=O)Nc2cc(OCC(=O)O)ccc2NC(=O)c2cccc(C(=N)N)c2)cc1
K ass [2]: 800000 l M-1 | K ass [3]: 7000 l M-1 | K ass [4]: 14000 l M-1 | Ratio [5]: 340000 | K ass [6]: 1000 l M-1 | K ass [1]: 3.4e+08 l M-1 | Ratio [7]: 24000 | K ass [8]: 39000 l M-1 | K ass (Trypsin II (Bos taurus)): 2.5e+06 l M-1 | Ratio [10]: 49000 | Ratio [11]: 430 | Ratio [12]: 140 | Ratio [13]: 8700

CC(C)(C)c1ccc(C(=O)Nc2ccc(C(=O)O)cc2NC(=O)c2cccc(C(=N)N)c2)cc1
K ass [1]: 5.4e+07 l M-1

COc1ccc(C(=O)Nc2ccc(C(=N)N)cc2NC(=O)c2ccc(OC)cc2)cc1
K ass [1]: 270000 l M-1

CC(C)(C)c1ccc(C(=O)Nc2ccccc2NC(=O)C2CCCN(C(=N)N)C2)cc1 (stereo not drawn)
K ass [1]: 1.2e+07 l M-1

CCOc1ccc(C(=O)Nc2ccccc2NC(=O)c2cccc(C(=N)N)c2)cc1
K ass [1]: 2.9e+07 l M-1

COc1ccc(C(=O)Nc2ccccc2NC(=O)c2ccc(C(=N)N)cc2)cc1
K ass [1]: 5.7e+06 l M-1

CC(C)c1ccc(C(=O)Nc2ccccc2NC(=O)c2cccc(C(=N)N)c2)cc1
K ass [1]: 1.8e+08 l M-1

COc1ccc(C(=O)Nc2ccccc2NC(=O)C2CCCN(C(=N)N)C2)cc1 (stereo not drawn)
K ass [1]: 1e+06 l M-1

CC(C)c1ccc(C(=O)Nc2cc(O)ccc2NC(=O)c2cccc(C(=N)N)c2)cc1
K ass [1]: 2.3e+08 l M-1
